In ChEMBL document CHEMBL1153376, “Lipophilic lysine-spermine conjugates are potent polyamine transport inhibitors for use in combination with a polyamine biosynthesis inhibitor” (J Med Chem, 2009):
Active and inactive are the calls of the source. No cut-off for these calls is given here.

Assays:
[1] = biological target: T1, Ornithine decarboxylase (Homo sapiens) (UniProt P11926); experiment: Inhibition of ornithine decarboxylase activity in human SK-MEL cells at 10 uM after 24 hrs relative to control; assay type: cell-based; design: scale not given: the % may be the effect or the level left
T1 sequence (whole entry): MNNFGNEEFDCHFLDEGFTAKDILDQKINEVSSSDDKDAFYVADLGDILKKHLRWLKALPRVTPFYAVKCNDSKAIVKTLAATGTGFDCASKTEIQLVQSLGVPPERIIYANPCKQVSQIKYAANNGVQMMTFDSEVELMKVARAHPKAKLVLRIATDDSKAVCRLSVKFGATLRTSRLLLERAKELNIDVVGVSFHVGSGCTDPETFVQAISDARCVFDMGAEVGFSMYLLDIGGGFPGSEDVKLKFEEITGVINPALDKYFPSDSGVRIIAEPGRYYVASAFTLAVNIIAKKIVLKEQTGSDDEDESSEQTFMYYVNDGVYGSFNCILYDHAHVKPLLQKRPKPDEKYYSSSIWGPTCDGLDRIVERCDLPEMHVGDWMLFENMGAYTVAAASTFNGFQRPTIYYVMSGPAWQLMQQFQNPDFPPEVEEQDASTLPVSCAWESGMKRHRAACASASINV
Method in brief: (§1)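 SK-Mel human melanoma cells exposed to 10 µM agent alone for 24 h. Enzyme activity (ODC; SSAT) measured and expressed as % of untreated control.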

[2] = biological target: Diamine acetyltransferase 1 (Homo sapiens) (UniProt P21673); experiment: Inhibition of spermidine/spermine N1-acetyltransferase activity in human SK-MEL cells at 10 uM after 24 hrs relative to control; assay type: cell-based; design: scale not given: the % may be the effect or the level left; method in brief: as §1
Sequence of Diamine acetyltransferase 1 (Homo sapiens) (P21673 whole entry): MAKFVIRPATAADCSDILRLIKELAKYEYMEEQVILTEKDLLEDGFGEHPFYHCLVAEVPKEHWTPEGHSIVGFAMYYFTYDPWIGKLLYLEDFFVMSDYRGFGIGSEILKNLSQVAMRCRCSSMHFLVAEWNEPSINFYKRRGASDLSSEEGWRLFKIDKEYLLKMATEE

MDA-MB-231 [3] = experiment: Cytotoxicity against human MDA-MB-231 cells after 6 days by MTS/PMS dye assay; settings: MDA-MB-231, 144 h
Mus musculus [4] = experiment: Antitumor activity against 7,12-dimethylbenz(alpha)anthracene-induced squamous cell carcinoma in FVB/N transgenic mouse model expressing K6/ODC gene assessed as tumor growth inhibition at 0.5 mg/kg, ip administered twice daily after 4 weeks; assay type: functional, organism-based; design: dose 0.5 mg/kg
MDA-MB-231 [5] = experiment: Inhibition of [2,9-3H]spermidine uptake in human MDA-MB-231 cells after 15 mins by Lineweaver-Burke plot analysis; assay type: functional, cell-based
Method in brief: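 Cells then washed three times in cold PBS and lysed in 0.1% SDS, and lysates scintillation-counted. Four substrate concentrations (0.3–3 µM) and five inhibitor concentrations (0.01–1.0 µM) plus control. Ki from slopes of Lineweaver-Burke plots against inhibitor concentration (Ki = y-intercept/slope).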

Mus musculus [6] = organism: Mus musculus; experiment: Antitumor activity against 7,12-dimethylbenz(alpha)anthracene-induced squamous cell carcinoma in FVB/N transgenic mouse model expressing K6/ODC gene assessed as tumor growth inhibition after 4 weeks; assay type: functional, organism-based

How did the Activity [1] turn out when `CCCCCCCC(=O)NCCCC[C@H](N)C(=O)NCCCNCCCCNCCCN` was run?
The Activity was 110%.

And the Activity [2]?
The Activity was 40%.

What does the source list for `CCCCCCCCCCCCCCCC(=O)NCCCC[C@@H](N)C(=O)NCCCNCCCCNCCCN` [AMXT-1501]?
IC50 (MDA-MB-231 [3]): 57000 nM; Activity (Mus musculus [4]): Active; Ki (MDA-MB-231 [5]): 10.5 nM

Which Activity [1] does the source give for `CCCCCCCCCCCCCCCC(=O)NCCCC[C@H](N)C(=O)NCCCNCCCCNCCCN` here?
The Activity was 46%.

What about the Activity [2] of the same molecule?
Its Activity is 40%.

And the Ki (MDA-MB-231 [5])?
The Ki was 7.5 nM.

How did the Activity (Mus musculus [6]) turn out when `NCCCC(N)(C(=O)O)C(F)F` (centres undefined) was run?
Its Activity is “Active”.
